The record followed here is ChEMBL document CHEMBL2390947, “New insight into adenosine receptors selectivity derived from a novel series of [5-substituted-4-phenyl-1,3-thiazol-2-yl] benzamides and furamides” (Eur J Med Chem, 2013).

Usually pKi stands for the negative decadic logarithm of the Ki, by convention in mol/L.

Structures are written as SMILES. pKi: −log10 of the molar value.

Experiment [1] deals with Adenosine receptor A2a (Homo sapiens, UniProt P29274). As to the kind of experiment: Displacement of [3H]NECA from human adenosine A2A receptor expressed in CHO cells. It counts as cell-based. The method in brief: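 Membranes prepared from stably transfected CHO cells expressing human A2A receptor by two-step centrifugation (1000 × g, then 100,000 × g), frozen and kept at -80 °C. Competition against 30 nM [3H]NECA, with 100 µM R-PIA for non-specific binding. Ki obtained by competition-curve fitting.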

Experiment [2] deals with T1, Adenosine receptor A3 (Homo sapiens, UniProt P0DMS8).
T1 sequence (P0DMS8 whole entry): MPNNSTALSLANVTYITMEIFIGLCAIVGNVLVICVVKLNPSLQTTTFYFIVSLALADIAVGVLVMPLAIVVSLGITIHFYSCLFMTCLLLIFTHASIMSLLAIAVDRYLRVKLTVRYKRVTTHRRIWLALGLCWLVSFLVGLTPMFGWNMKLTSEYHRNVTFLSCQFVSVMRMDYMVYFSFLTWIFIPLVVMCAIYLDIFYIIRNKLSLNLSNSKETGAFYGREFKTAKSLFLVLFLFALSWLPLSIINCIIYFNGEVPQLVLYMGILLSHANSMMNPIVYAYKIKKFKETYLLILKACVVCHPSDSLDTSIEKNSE
As to the kind of experiment: Displacement of [3H]HEMADO from human adenosine A3 receptor expressed in CHO cells. It is filed as cell-based. The method in brief:
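Human A3 receptor binding in membranes from stably transfected CHO cells (low-speed then 100,000 × g pellet, stored at -80 °C). Radioligand was the agonist [3H]HEMADO at 1 nM; non-specific binding measured with 100 µM R-PIA. Ki values derived from competition experiments.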

For experiment [3], the target named is T2, Adenosine receptor A1 (Homo sapiens, UniProt P30542).
T2 sequence (P30542 whole entry): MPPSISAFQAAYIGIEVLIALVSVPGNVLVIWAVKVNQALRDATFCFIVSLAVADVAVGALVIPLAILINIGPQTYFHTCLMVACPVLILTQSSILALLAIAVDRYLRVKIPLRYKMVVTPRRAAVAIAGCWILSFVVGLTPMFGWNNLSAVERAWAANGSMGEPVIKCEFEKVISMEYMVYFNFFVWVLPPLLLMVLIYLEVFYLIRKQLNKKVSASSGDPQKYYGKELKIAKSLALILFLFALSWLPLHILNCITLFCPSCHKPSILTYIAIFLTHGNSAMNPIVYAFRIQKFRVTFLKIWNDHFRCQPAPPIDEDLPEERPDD
The experiment can be described thus: Displacement of [3H]CCPA from human adenosine A1 receptor expressed in CHO cells. It counts as cell-based. The method in brief: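 Agonist radioligand competition on membranes from CHO cells stably transfected with human A1 receptor (1000 × g spin to clear debris, crude membranes pelleted at 100,000 × g, stored at -80 °C). Tracer 1 nM [3H]CCPA; non-specific binding defined with 1 mM theophylline. Ki computed from competition curves.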
(In general: Displacement assays read how much labelled ligand stays bound in the presence of the test substance.)

Experiment [4] concerns the target T3, Adenosine receptor A2b (Homo sapiens, UniProt P29275).
T3 sequence (P29275 whole entry): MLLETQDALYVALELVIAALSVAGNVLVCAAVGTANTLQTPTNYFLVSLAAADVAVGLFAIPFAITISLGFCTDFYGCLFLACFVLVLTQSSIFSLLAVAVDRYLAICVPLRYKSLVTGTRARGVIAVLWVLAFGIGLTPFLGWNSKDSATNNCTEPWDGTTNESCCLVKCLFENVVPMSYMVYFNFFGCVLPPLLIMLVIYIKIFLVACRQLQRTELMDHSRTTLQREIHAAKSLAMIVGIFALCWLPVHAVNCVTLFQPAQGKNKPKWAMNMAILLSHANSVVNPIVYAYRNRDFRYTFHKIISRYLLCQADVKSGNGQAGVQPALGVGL
The experiment can be described thus: Antagonist activity at human adenosine A2B receptor expressed in CHO cells assessed as inhibition of NECA-stimulated adenylyl cyclase activity. It is filed as functional, cell-based. Put shortly:
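Affinity at human A2B receptor taken from inhibition of NECA-stimulated adenylyl cyclase activity. Membranes from stably transfected CHO cells were obtained by a single high-speed spin of the homogenate, resuspended in 50 mM Tris/HCl pH 7.4 and used at once.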

The species entered for experiment [5] is Homo sapiens. As to the kind of experiment: Selectivity ratio of Ki for human adenosine A1 receptor to Ki for human adenosine A2A receptor.
In experiment [6] the test system is adenosine A3/A2A receptor ratio (Homo sapiens). The experiment can be described thus: Selectivity ratio of Ki for human adenosine A2A receptor to Ki for human adenosine A3 receptor.
The species entered for experiment [7] is Homo sapiens. The experiment can be described thus: Selectivity ratio of Ki for human adenosine A2A receptor to Ki for human adenosine A1 receptor.
The target in experiment [8] is T4, Adenosine receptors; A1 & A3 (Homo sapiens) (UniProt P30542+P0DMS8). As to the kind of experiment: Selectivity ratio of Ki for human adenosine A3 receptor to Ki for human adenosine A1 receptor.
The species entered for experiment [9] is Homo sapiens. As to the kind of experiment: Selectivity ratio of Ki for human adenosine A3 receptor to Ki for human adenosine A2A receptor.
Experiment [10] is filed under the species Homo sapiens. As to the kind of experiment: Selectivity ratio of Ki for human adenosine A2A receptor to Ki for human adenosine A3 receptor.
Experiment [11] deals with T4, Adenosine receptors; A1 & A3 (Homo sapiens). The experiment can be described thus: Selectivity ratio of Ki for human adenosine A1 receptor to Ki for human adenosine A3 receptor.
The species named for experiment [12] is Homo sapiens. The experiment can be described thus: Selectivity ratio of Ki for human adenosine A2B receptor to Ki for human adenosine A3 receptor.
The species entered for experiment [13] is Homo sapiens. As to the kind of experiment: Selectivity ratio of Ki for human adenosine A1 receptor to Ki for human adenosine A2B receptor.
The species named for experiment [14] is Homo sapiens. As to the kind of experiment: Selectivity ratio of Ki for human adenosine A2A receptor to Ki for human adenosine A2B receptor.

Chain of Adenosine receptor A2a (P29274 whole entry): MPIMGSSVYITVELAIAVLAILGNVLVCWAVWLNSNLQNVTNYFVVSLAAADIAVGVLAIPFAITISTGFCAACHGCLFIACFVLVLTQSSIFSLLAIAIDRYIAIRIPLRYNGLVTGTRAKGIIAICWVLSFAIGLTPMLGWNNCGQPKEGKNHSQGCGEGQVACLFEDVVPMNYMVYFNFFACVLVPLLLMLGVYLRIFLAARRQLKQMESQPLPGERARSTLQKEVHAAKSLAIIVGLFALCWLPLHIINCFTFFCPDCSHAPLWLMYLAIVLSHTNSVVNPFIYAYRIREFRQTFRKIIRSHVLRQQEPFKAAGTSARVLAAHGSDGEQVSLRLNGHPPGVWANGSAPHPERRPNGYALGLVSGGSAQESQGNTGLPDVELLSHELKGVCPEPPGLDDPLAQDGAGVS

Consider `Cc1ccc(C(=O)Nc2nc(-c3ccccc3)c(-c3nc(N)c4c(C)c(C)sc4n3)s2)cc1`, for which the pKi is < 4.52 in [1], 5.86 in experiment [2], < 4.52 in experiment [3] and < 5.00 in [4].

`Nc1nc(-c2sc(NC(=O)c3ccco3)nc2-c2ccccc2)nc2sc3c(c12)CCCC3`: the pKi was 4.84 in experiment [1], 4.44 in [2], < 5.00 in [3] and < 5.00 in [4].

Regarding `COc1ccc(C(=O)Nc2nc(-c3ccccc3)c(-c3nc(N)c4c5c(sc4n3)CCCC5)s2)cc1`, the pKi in [1], in experiment [2], in [3] and in experiment [4] was < 5.00 in each case.

For the compound `COc1ccc(C(=O)Nc2nc(-c3ccccc3)c(-c3nc(N)c4c(C)c(C)sc4n3)s2)cc1`, the pKi is < 4.52 in [1], 5.61 in [2], < 4.00 in [3] and < 5.00 in experiment [4].

On to `CN(C)c1nc(N)nc(-c2sc(NC(=O)c3ccco3)nc2-c2ccccc2)n1`, for which the Ratio Ki was 3 in experiment [5] and 5 in experiment [6]. Besides, the pKi in experiment [1] was 6.75; in experiment [2], 6.04; in experiment [3], 6.27; in experiment [4], 5.10.

On to `O=C(Nc1nc(-c2ccccc2)c(C(=O)c2cccnc2)s1)c1ccco1`, for which the pKi in experiment [1] is 6.26; in [2] it was 5.73; in experiment [3], 6.75; in experiment [4], < 5.00.

Take `Cc1sc2nc(-c3sc(NC(=O)c4ccco4)nc3-c3ccccc3)[nH]c(=O)c2c1C`: the pKi in experiment [1] is < 4.00; in experiment [2], < 5.00; in experiment [3], < 5.00; in experiment [4], < 5.00.

Take `Cc1ccc(C(=O)Nc2nc(-c3ccccc3)c(-c3nc(N)nc(N(C)C)n3)s2)cc1`: the pKi in [1] is 6.25; in experiment [2], 6.09; in [3] it was 5.44; in experiment [4] it was < 4.52.

Regarding `O=C(Nc1nc(-c2ccccc2)c(-c2ccncc2)s1)c1ccco1`, the pKi in [1] was 8.18; in [2], 8.03; in experiment [3], 9.24; in experiment [4], 8.56. Further, the figures for the Ratio Ki in experiment [7] and in experiment [8] were 11 and 16, respectively.

Turning to `Cc1ccc(C(=O)Nc2nc(-c3ccccc3)c(-c3nc(N)c4c5c(sc4n3)CCCC5)s2)cc1`, the pKi in experiment [1], in [2], in [3] and in [4] was < 5.00 each time.

For the compound `COc1ccc(C(=O)Nc2nc(-c3ccccc3)c(C(=O)c3ccccn3)s2)cc1`, the Ratio Ki in experiment [5] came to 5.7; in experiment [9], 1.6. The pKi in [1] was 6.89; in [2] it was 6.70; in [3] it was 6.16; in experiment [4], < 5.00.

As for `COc1ccc(C(=O)Nc2nc(-c3ccccc3)c(C(=O)c3cccnc3)s2)cc1`, the pKi in [1], in experiment [2], in [3] and in [4] was < 5.00 in each case.

Take `Cc1sc2nc(-c3sc(NC(=O)c4ccco4)nc3-c3ccccc3)nc(N)c2c1C`: the results for the Ratio Ki in experiment [10], in [11] and in experiment [12] were 8, 16 and > 13, respectively. Besides, the pKi in experiment [1] is 5.23; in experiment [2], 6.13; in experiment [3], 4.92; in experiment [4] it was < 5.00.

In the case of `Nc1nc(-c2sc(NC(=O)c3ccccc3)nc2-c2ccccc2)nc2sc3c(c12)CCCC3`, the pKi in experiment [1], in experiment [2], in [3] and in [4] was < 5.00 in each case.

As to `CN(C)c1nc(N)nc(-c2sc(NC(=O)c3ccccc3)nc2-c2ccccc2)n1`, the pKi in experiment [1] is 6.49; in [2], 6.25; in experiment [3], 6.10; in [4], < 5.00.

With `O=C(Nc1nc(-c2ccccc2)c(-c2nc3ccccc3c(=O)[nH]2)s1)c1ccco1`, the pKi in [1] was 5.06; in experiment [2], 5.41; in experiment [3], < 5.00; in experiment [4], < 5.00.

Turning to `Cc1sc2nc(-c3sc(NC(=O)c4ccccc4)nc3-c3ccccc3)nc(N)c2c1C`, the pKi in experiment [1] is 5.31; in [2], 6.17; in experiment [3] it was 5.14; in experiment [4], < 5.00.

Turning to `O=C(Nc1nc(-c2ccccc2)c(C(=O)c2ccccn2)s1)c1ccco1`, the Ratio Ki in experiment [5] came to 5; in experiment [9], 13. The pKi was 7.13 in experiment [1], 6.02 in experiment [2], 6.39 in [3] and 5.04 in [4].

In the case of `COc1ccc(C(=O)Nc2nc(-c3ccccc3)c(-c3nc(N)nc(N(C)C)n3)s2)cc1`, the pKi in experiment [1] was 5.70; in experiment [2], 5.58; in experiment [3] it was 4.98; in [4] it was < 5.00.

With `O=C(Nc1nc(-c2ccccc2)c(-c2ccccn2)s1)c1ccco1`, the pKi in experiment [1] is 6.71; in experiment [2] it was 5.69; in experiment [3], 6.56; in experiment [4], 6.08. In addition, the Ratio Ki amounted to 0.33 in experiment [13] and 0.23 in experiment [14].
